Data as given in ChEMBL document CHEMBL1126828, “Structure-activity relationships of trans-3,4-dimethyl-4-(3-hydroxyphenyl)piperidine antagonists for mu- and kappa-opioid receptors” (J Med Chem, 1993).
The source made the active and inactive calls. The rule behind the calls is not given here.

Assays:
[1] = target: Kappa-type opioid receptor (Rattus norvegicus) (UniProt P34975); test: Tested for the antagonism of kappa opioid receptor diuresis at a dose of 0.08 mg/kg subcutaneously; assay type: functional, organism-based; design: dose 0.08 mg/kg
In short: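 Male Long-Evans hooded rats (350-500 g), bremazocine HCl 0.08 mg/kg sc to induce diuresis, test antagonist sc at once on opposite side; metabolism cages, urine volume at 2 and 5 h. Three rats per dose, doses varied 2-fold; AD50 = dose halving 5-h urination.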

[2] = target: Mu-type opioid receptor (Mus musculus) (UniProt P42866); test: Antagonism of opioid analgesia using a mouse writhing model to block morphine ([…]) induced mu-opioid receptor (subcutaneously dosed); assay type: functional, organism-based
[3] = target: T1, Mu-type opioid receptor (Rattus norvegicus, UniProt P33535); test: Binding affinity towards mu opioid receptor by displacement of [3H]NAL from rat brain homogenates; assay type: tissue-based
[4] = target: Kappa-type opioid receptor (Cavia porcellus, UniProt P41144); test: Binding affinity towards kappa-opioid receptor by displacement of [3H]-EKC at from guinea pig cortical tissue
[5] = target: Kappa-type opioid receptor (Mus musculus) (UniProt P33534); test: Antagonism of opioid analgesia using a mouse writhing model to block U-50,488 ([…]) induced kappa-opioid receptor subcutaneously; assay type: functional, organism-based
[6] = target: T1, Mu-type opioid receptor; test: Binding affinity towards mu-opioid receptor by displacement of [3H]NAL at 10 nM from rat brain homogenates; assay type: tissue-based
[7] = target: T1, Mu-type opioid receptor; test: Binding affinity towards mu-opioid receptor by displacement of [3H]NAL at 100 nM from rat brain homogenates; assay type: tissue-based
[8] = target: Mu-type opioid receptor (Mus musculus) (UniProt P42866); conditions: 0.08 mg/kg

Mu-type opioid receptor (Mus musculus), sequence (P42866 whole entry): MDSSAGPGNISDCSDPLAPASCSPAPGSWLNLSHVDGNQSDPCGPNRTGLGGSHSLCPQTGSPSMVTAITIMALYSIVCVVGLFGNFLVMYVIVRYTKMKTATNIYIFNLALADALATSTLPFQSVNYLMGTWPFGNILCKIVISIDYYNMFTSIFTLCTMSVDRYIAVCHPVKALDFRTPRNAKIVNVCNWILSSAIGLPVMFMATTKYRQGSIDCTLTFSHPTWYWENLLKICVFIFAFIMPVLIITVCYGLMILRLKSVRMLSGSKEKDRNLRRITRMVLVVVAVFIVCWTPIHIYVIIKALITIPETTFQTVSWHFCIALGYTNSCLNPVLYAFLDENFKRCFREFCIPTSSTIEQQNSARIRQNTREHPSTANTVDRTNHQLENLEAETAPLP
Kappa-type opioid receptor (Mus musculus), sequence (P33534 whole entry): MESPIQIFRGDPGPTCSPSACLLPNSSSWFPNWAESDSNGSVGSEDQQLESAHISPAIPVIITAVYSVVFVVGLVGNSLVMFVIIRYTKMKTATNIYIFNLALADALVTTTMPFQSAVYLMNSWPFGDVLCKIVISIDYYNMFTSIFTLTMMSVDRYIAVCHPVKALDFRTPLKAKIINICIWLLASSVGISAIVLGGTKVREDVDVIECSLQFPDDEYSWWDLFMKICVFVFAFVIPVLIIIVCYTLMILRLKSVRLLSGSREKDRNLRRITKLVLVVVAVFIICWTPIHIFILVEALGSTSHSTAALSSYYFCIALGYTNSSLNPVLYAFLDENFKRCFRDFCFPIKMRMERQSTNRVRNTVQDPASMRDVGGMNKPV
T1 sequence (P33535 whole entry): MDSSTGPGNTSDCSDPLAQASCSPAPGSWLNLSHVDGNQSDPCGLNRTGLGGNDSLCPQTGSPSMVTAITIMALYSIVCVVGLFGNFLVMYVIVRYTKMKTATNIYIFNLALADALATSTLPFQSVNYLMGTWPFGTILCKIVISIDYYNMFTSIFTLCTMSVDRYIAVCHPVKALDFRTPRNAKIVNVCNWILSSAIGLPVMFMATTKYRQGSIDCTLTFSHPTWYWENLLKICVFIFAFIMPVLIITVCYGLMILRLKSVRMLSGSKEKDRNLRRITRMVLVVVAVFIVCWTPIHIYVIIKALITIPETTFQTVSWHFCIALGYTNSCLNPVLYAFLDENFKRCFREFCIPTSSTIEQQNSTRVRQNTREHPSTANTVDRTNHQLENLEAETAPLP
Kappa-type opioid receptor, sequence (P41144 whole entry): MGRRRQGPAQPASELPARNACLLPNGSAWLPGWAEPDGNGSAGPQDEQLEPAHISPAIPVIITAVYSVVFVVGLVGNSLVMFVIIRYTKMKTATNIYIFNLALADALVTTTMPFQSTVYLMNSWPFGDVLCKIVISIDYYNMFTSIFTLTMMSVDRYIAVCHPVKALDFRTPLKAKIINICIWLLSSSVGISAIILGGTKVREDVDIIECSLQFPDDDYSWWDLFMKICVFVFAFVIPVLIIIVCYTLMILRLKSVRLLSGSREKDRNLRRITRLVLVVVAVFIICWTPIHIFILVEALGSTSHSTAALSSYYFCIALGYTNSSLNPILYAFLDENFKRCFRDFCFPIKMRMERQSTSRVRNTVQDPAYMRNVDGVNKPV
Kappa-type opioid receptor (Rattus norvegicus), sequence (P34975 whole entry): as the sequence (P33534 whole entry) above, with D11E, S17A, S51P, A308V counted along it

| Compound | AD50 [1] | AD50 [2] | Ki [3] | Ki [4] | AD50 [5] | Ki [6] | Ki [7] | AD50 [8] |
| --- | --- | --- | --- | --- | --- | --- | --- | --- |
| CCCCCN1CC[C@@](C)(c2cccc(O)c2)[C@@H](C)C1 | 0.69 mg/kg | 0.37 mg/kg | 4.3 nM |  |  |  |  |  |
| C[C@H]1CN(CCC(O)c2ccccc2)CC[C@@]1(C)c1cccc(O)c1 (stereo partly drawn) |  |  | 0.96 nM | 12.5 nM |  |  |  |  |
| C[C@H]1CN(Cc2ccccc2)CC[C@@]1(C)c1cccc(O)c1 | 2.5 mg/kg | 0.29 mg/kg |  |  | 0.45 mg/kg | 65 nM | 89 nM |  |
| COc1ccccc1CCCN1CC[C@@](C)(c2cccc(O)c2)[C@@H](C)C1 | 2.2 mg/kg | 0.18 mg/kg | 0.95 nM |  | > 0.64 mg/kg |  |  |  |
| C[C@H]1CN(CCc2ccncc2)CC[C@@]1(C)c1cccc(O)c1 | 14 mg/kg | > 1.25 mg/kg |  |  | > 1.25 mg/kg | 54 nM | 99 nM |  |
| CCN1CC[C@@](C)(c2cccc(O)c2)[C@@H](C)C1 |  | > 1.25 mg/kg | 52 nM | 18 nM | > 1.25 mg/kg |  |  |  |
| C[C@H]1CN(CC(O)c2ccccc2)CC[C@@]1(C)c1cccc(O)c1 (stereo partly drawn) | 6.9 mg/kg | 2.4 mg/kg |  |  | 11.8 mg/kg | 48 nM | 97 nM |  |
| Cc1ccc(CCN2CC[C@@](C)(c3cccc(O)c3)[C@@H](C)C2)cc1 | 11 mg/kg | > 1.25 mg/kg |  |  | > 1.25 mg/kg | 52 nM | 95 nM |  |
| CCCCCCN1CC[C@@](C)(c2cccc(O)c2)[C@@H](C)C1 | 0.7 mg/kg | 0.052 mg/kg | 0.29 nM |  | 0.11 mg/kg |  |  |  |
| C[C@H]1CN(Cc2ccoc2)CC[C@@]1(C)c1cccc(O)c1 | 3.8 mg/kg | 0.4 mg/kg |  |  | 0.71 mg/kg | 82 nM | 100 nM |  |
| C[C@H]1CN(CC2CCCO2)CC[C@@]1(C)c1cccc(O)c1 (stereo partly drawn) | 3.2 mg/kg | 0.6 mg/kg |  |  | 0.75 mg/kg | 26 nM | 60 nM |  |
| C[C@H]1CN(CCC(=O)c2ccccc2)CC[C@@]1(C)c1cccc(O)c1 (stereo in doubt; 8) |  |  | 3.6 nM | 163 nM |  |  |  |  |
| C[C@H]1CN(C)CC[C@@]1(C)c1cccc(O)c1 | > 10 mg/kg | 0.74 mg/kg | 80 nM | 833 nM |  |  |  |  |
| C[C@H]1CN(CCC(=O)c2cccs2)CC[C@@]1(C)c1cccc(O)c1 |  |  | 1.5 nM | 15 nM |  |  |  |  |
| C[C@H]1CN(CCCCc2cccs2)CC[C@@]1(C)c1cccc(O)c1 | 3.3 mg/kg | 0.16 mg/kg |  |  | 0.43 mg/kg | 23 nM | 69 nM |  |
| C[C@H]1CN(CC2CC2)CC[C@@]1(C)c1cccc(O)c1 |  | 1.3 mg/kg | 21 nM |  | 6.1 mg/kg |  |  |  |
| C[C@H]1CN(CCc2ccc(Cl)c(Cl)c2)CC[C@@]1(C)c1cccc(O)c1 |  |  |  |  |  | 50 nM | 90 nM | inactive |
| C[C@H]1CN(CCCOc2ccccc2)CC[C@@]1(C)c1cccc(O)c1 | 8.4 mg/kg | > 1.25 mg/kg | 1 nM | 61 nM | > 1.25 mg/kg |  |  |  |
| C[C@H]1CN(CCCc2cccs2)CC[C@@]1(C)c1cccc(O)c1 (stereo in doubt; 42) [listing 1 of 2 here] |  |  | 0.2 nM | 3.3 nM |  |  |  |  |
| C[C@H]1CN(CCCc2cccs2)CC[C@@]1(C)c1cccc(O)c1 (stereo in doubt; 41) |  |  | 0.56 nM | 6.1 nM |  |  |  |  |
| C[C@H]1CN(Cc2ccco2)CC[C@@]1(C)c1cccc(O)c1 |  | 0.71 mg/kg | 5.8 nM | 71 nM | 1.35 mg/kg |  |  |  |
| C[C@H]1CN(CCCc2cccs2)CC[C@@]1(C)c1cccc(O)c1 (stereo in doubt; 42) [listing 2 of 2 here] |  | 0.03 mg/kg |  |  | 0.25 mg/kg |  |  |  |
| C[C@H]1CN(CCc2ccccc2)CC[C@@]1(C)c1cccc(O)c1 | 1.8 mg/kg | 0.16 mg/kg |  |  | 1.4 mg/kg |  |  |  |
| C[C@H]1CN(CCc2cccc(F)c2)CC[C@@]1(C)c1cccc(O)c1 | 1.4 mg/kg | 0.14 mg/kg |  |  | 0.84 mg/kg | 3.2 nM |  |  |
